Measurements published in ChEMBL document CHEMBL5674880 (PLoS One, 2018).

How the values were obtained:
Assay type in all cases: functional, cell-based
MCF7 = experiment: Antiproliferative activity against human MCF7 cells after 10 days; details: MCF7, 240 h
Summary of the method: (§1)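 Broad cancer cell line panel (Eurofins Oncopanel, about 240 lines; mycoplasma negative, STR verified) grown in 2D culture and exposed to compound in a 10-day proliferation assay. The top concentration was 10 μM for the SMYD2 inhibitor series and 25 μM for the SMYD3 inhibitor. The proliferative IC50 is taken from concentration-response data, each value the mean of three biological replicates.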

OE19 = experiment: Antiproliferative activity against human OE19 cells after 10 days; details: OE19, 240 h; summary of the method: as §1
Calu-1 = experiment: Antiproliferative activity against human Calu-1 cells after 10 days; details: Calu-1, 240 h
Summary of the method: (§2)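 10-day 2D proliferation screen of a broad cancer cell panel (about 240 lines, Eurofins Oncopanel). All lines were mycoplasma negative and STR verified. Compounds were dosed up to a top concentration of 10 μM or 25 μM, depending on the inhibitor. Anti-proliferative IC50 values are the average of three biological replicates.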

COR-L23 = experiment: Antiproliferative activity against human COR-L23 cells after 10 days; details: COR-L23, 240 h; summary of the method: as §2
SW1417 = experiment: Antiproliferative activity against human SW1417 cells after 10 days; details: SW1417, 240 h
[1] = Antiproliferative activity against human A7 cells after 10 days; details: A7, 240 h
Summary of the method: (§3)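 Tested as part of a 240-line cancer cell panel (Eurofins Oncopanel); all lines were mycoplasma-negative and STR-verified. Cells were exposed to a compound concentration series in 2D culture for 10 days. The highest concentration was 10 μM or 25 μM, depending on the inhibitor. Antiproliferative IC50 was derived from the mean of three biological replicates.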

MES-SA = experiment: Antiproliferative activity against human MES-SA cells after 10 days; details: 240 h; summary of the method: as §1
BFTC-905 = experiment: Antiproliferative activity against human BFTC-905 cells after 10 days; details: BFTC-905, 240 h; summary of the method: as §3
Daudi = experiment: Antiproliferative activity against human Daudi cells after 10 days; details: 240 h; summary of the method: as §2
SW48 = experiment: Antiproliferative activity against human SW48 cells after 10 days; details: SW48, 240 h
T98G = experiment: Antiproliferative activity against human T98G cells after 10 days; details: 240 h
SNU1 = experiment: Antiproliferative activity against human SNU1 cells after 10 days; details: SNU1, 240 h
SK-N-FI = experiment: Antiproliferative activity against human SK-N-FI cells after 10 days; details: 240 h
HCT-15 = experiment: Antiproliferative activity against human HCT-15 cells after 10 days; details: HCT-15, 240 h
Summary of the method: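 Cell lines run in the Eurofins Oncopanel broad cancer panel, all mycoplasma-negative and STR-verified. Cells were exposed to a compound concentration series in a 10-day proliferation assay, and an anti-proliferative IC50 was derived. Values are the mean of three biological replicates.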

[2] = Antiproliferative activity against human MT-3 cells after 10 days; details: MT-3, 240 h; summary of the method: as §1
[3] = Antiproliferative activity against human BC1 cells after 10 days; details: BC1, 240 h; summary of the method: as §3
SW1463 = experiment: Antiproliferative activity against human SW1463 cells after 10 days; details: SW1463, 240 h
Jurkat = experiment: Antiproliferative activity against human Jurkat cells after 10 days; details: 240 h; summary of the method: as §1
FaDu = experiment: Antiproliferative activity against human FaDu cells after 10 days; details: 240 h; summary of the method: as §2
Daoy = experiment: Antiproliferative activity against human Daoy cells after 10 days; details: 240 h; summary of the method: as §2
SK-BR-3 = experiment: Antiproliferative activity against human SK-BR-3 cells after 10 days; details: SK-BR-3, 240 h
BXPC-3 = experiment: Antiproliferative activity against human BXPC-3 cells after 10 days; details: BXPC-3, 240 h; summary of the method: as §3
SK-NEP-1 = experiment: Antiproliferative activity against human SK-NEP-1 cells after 10 days; details: SK-NEP-1, 240 h
NCI-H446 = experiment: Antiproliferative activity against human NCI-H446 cells after 10 days; details: NCI-H446, 240 h; summary of the method: as §1
COLO 320DM = experiment: Antiproliferative activity against human COLO 320DM cells after 10 days; details: 240 h; summary of the method: as §3
A549 = experiment: Antiproliferative activity against human A549 cells after 10 days; details: A549, 240 h; summary of the method: as §3
[4] = Antiproliferative activity against human OCUG-1 cells after 10 days; details: OCUG-1, 240 h; summary of the method: as §1
RPMI-7951 = experiment: Antiproliferative activity against human RPMI-7951 cells after 10 days; details: RPMI-7951, 240 h
NCI-H292 = experiment: Antiproliferative activity against human NCI-H292 cells after 10 days; details: NCI-H292, 240 h; summary of the method: as §1
SW872 = experiment: Antiproliferative activity against human SW872 cells after 10 days; details: SW872, 240 h
Capan-2 = experiment: Antiproliferative activity against human Capan2 cells after 10 days; details: Capan-2, 240 h; summary of the method: as §2
HOS = experiment: Antiproliferative activity against human HOS cells after 10 days; details: 240 h; summary of the method: as §2
SW 962 = experiment: Antiproliferative activity against human SW 962 cells after 10 days; details: SW 962, 240 h
CAPAN-1 = experiment: Antiproliferative activity against human CAPAN-1 cells after 10 days; details: CAPAN-1, 240 h; summary of the method: as §3
[5] = Antiproliferative activity against human TE 381.T cells after 10 days; details: 240 h
MDA-MB-231 = experiment: Antiproliferative activity against human MDA-MB-231 cells after 10 days; details: MDA-MB-231, 240 h; summary of the method: as §1
SW982 = experiment: Antiproliferative activity against human SW982 cells after 10 days; details: SW982, 240 h
Ramos = experiment: Antiproliferative activity against human Ramos cells after 10 days; details: 240 h
MHH-PREB-1 = experiment: Antiproliferative activity against human MHH-PREB-1 cells after 10 days; details: MHH-PREB-1, 240 h; summary of the method: as §1
[6] = Antiproliferative activity against human OE21 cells after 10 days; details: OE21, 240 h; summary of the method: as §1
MG-63 = experiment: Antiproliferative activity against human MG-63 cells after 10 days; details: MG-63, 240 h; summary of the method: as §1
T47D = experiment: Antiproliferative activity against human T47D cells after 10 days; details: 240 h
[7] = Antiproliferative activity against human CEM/C1 cells after 10 days; details: CEM/C1, 240 h; summary of the method: as §3
DB = experiment: Antiproliferative activity against human DB cells after 10 days; details: 240 h; summary of the method: as §2
ChaGo-K-1 = experiment: Antiproliferative activity against human ChaGo-K-1 cells after 10 days; details: ChaGo-K-1, 240 h; summary of the method: as §2
AU565 = experiment: Antiproliferative activity against human AU565 cells after 10 days; details: AU565, 240 h; summary of the method: as §3
HT-29 = experiment: Antiproliferative activity against human HT-29 cells after 10 days; details: HT-29, 240 h; summary of the method: as §2
[8] = Antiproliferative activity against human HUH-6-clone5 cells after 10 days; details: HUH-6-clone5, 240 h; summary of the method: as §2
PANC-1 = experiment: Antiproliferative activity against human PANC-1 cells after 10 days; details: PANC-1, 240 h; summary of the method: as §1
AGS = experiment: Antiproliferative activity against human AGS cells after 10 days; details: 240 h; summary of the method: as §3
COLO 205 = experiment: Antiproliferative activity against human COLO 205 cells after 10 days; details: COLO 205, 240 h; summary of the method: as §3

Cc1cn(CCN2CCN(c3ccccc3-c3cc(C#N)cc(C(=O)NCCCN4CCCC4)c3)CC2)c2ccccc12
IC50 (MCF7): 3.11 µM
IC50 (OE19): 2.52 µM
IC50 (Calu-1): 2.85 µM
IC50 (COR-L23): 2.21 µM
IC50 (SW1417): 3.23 µM
IC50 [1]: 2.54 µM
IC50 (MES-SA): 2.3 µM
IC50 (BFTC-905): 2.5 µM
IC50 (Daudi): 0.857 µM
IC50 (SW48): 1.35 µM
IC50 (T98G): 5.87 µM
IC50 (SNU1): 1.19 µM
IC50 (SK-N-FI): 6.03 µM
IC50 (HCT-15): 1.7 µM
IC50 [2]: 1.24 µM
IC50 [3]: 3.65 µM
IC50 (SW1463): 3.06 µM
IC50 (Jurkat): 0.925 µM
IC50 (FaDu): 2.36 µM
IC50 (Daoy): 3.67 µM
IC50 (SK-BR-3): 1.17 µM
IC50 (BXPC-3): 2.87 µM
IC50 (SK-NEP-1): 3.18 µM
IC50 (NCI-H446): 3.16 µM
IC50 (COLO 320DM): 2.11 µM
IC50 (A549): 3.39 µM
IC50 [4]: 2.34 µM
IC50 (RPMI-7951): 2.05 µM
IC50 (NCI-H292): 2.69 µM
IC50 (SW872): 2.53 µM
IC50 (Capan-2): 1.57 µM
IC50 (HOS): 2.13 µM
IC50 (SW 962): 3.38 µM
IC50 (CAPAN-1): 5.09 µM
IC50 [5]: 1.99 µM
IC50 (MDA-MB-231): 1.07 µM
IC50 (SW982): 5.79 µM
IC50 (Ramos): 1.04 µM
IC50 (MHH-PREB-1): 1.06 µM
IC50 [6]: 1.06 µM
IC50 (MG-63): 6.12 µM
IC50 (T47D): 2.22 µM
IC50 [7]: 1.27 µM
IC50 (DB): 1.17 µM
IC50 (ChaGo-K-1): 1.23 µM
IC50 (AU565): 1.25 µM
IC50 (HT-29): 1.26 µM
IC50 [8]: 1.34 µM
IC50 (PANC-1): 2.87 µM
IC50 (AGS): 1.27 µM
IC50 (COLO 205): 0.944 µM

O=C(NC1CN(Cc2cnn(Cc3ccccc3)c2)C1)c1cn(C2CC2)nn1
IC50 (MCF7): > 10 µM
IC50 (OE19): > 10 µM
IC50 (Calu-1): > 10 µM
IC50 (COR-L23): > 10 µM
IC50 (SW1417): > 10 µM
IC50 [1]: > 10 µM
IC50 (MES-SA): > 10 µM
IC50 (BFTC-905): > 10 µM
IC50 (Daudi): > 10 µM
IC50 (SW48): > 10 µM
IC50 (T98G): > 10 µM
IC50 (SNU1): > 10 µM
IC50 (SK-N-FI): > 10 µM
IC50 (HCT-15): > 10 µM
IC50 [2]: > 10 µM
IC50 [3]: > 10 µM
IC50 (SW1463): > 10 µM
IC50 (Jurkat): > 10 µM
IC50 (FaDu): > 10 µM
IC50 (Daoy): > 10 µM
IC50 (SK-BR-3): > 10 µM
IC50 (BXPC-3): > 10 µM
IC50 (SK-NEP-1): > 10 µM
IC50 (NCI-H446): > 10 µM
IC50 (COLO 320DM): > 10 µM
IC50 (A549): > 10 µM
IC50 [4]: > 10 µM
IC50 (RPMI-7951): > 10 µM
IC50 (NCI-H292): > 10 µM
IC50 (SW872): > 10 µM
IC50 (Capan-2): > 10 µM
IC50 (HOS): > 10 µM
IC50 (SW 962): > 10 µM
IC50 (CAPAN-1): > 10 µM
IC50 [5]: > 10 µM
IC50 (MDA-MB-231): > 10 µM
IC50 (SW982): > 10 µM
IC50 (Ramos): > 10 µM
IC50 (MHH-PREB-1): > 10 µM
IC50 [6]: 3.4 µM
IC50 (MG-63): > 10 µM
IC50 (T47D): > 10 µM
IC50 [7]: > 10 µM
IC50 (DB): 0.663 µM
IC50 (ChaGo-K-1): > 10 µM
IC50 (AU565): > 10 µM
IC50 (HT-29): > 10 µM
IC50 [8]: > 10 µM
IC50 (PANC-1): > 10 µM
IC50 (AGS): > 10 µM
IC50 (COLO 205): > 10 µM
